The species named for data set [1] is Cavia porcellus. The experiment in a line: Evaluated for decrease in contractility in isolated guinea pig atria. The data set is classed as functional. A digest of the protocol: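 Electrically driven left guinea pig atria (300–500 g, either sex) in modified Tyrode's gassed 98% O2/2% CO2, 30 °C, 1 g resting tension. Stimulation 3 ms rectangular pulses at 1.5× threshold, 2.5 Hz, after 20 min equilibration. Isometric force in grams. Concentrations added cumulatively, doubled every 10 min, one atrium per experiment. EC30 (30% fall from predrug value) read from curves.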

Data set [2] in a line: EC30 ratio of maximal driving frequency to atrial rate in isolated guinea pig atria. The data set is classed as functional, Cardiac atrium. A digest of the protocol:
(§1)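 Ratios of EC30 values from isolated guinea pig atria. Atrial rate was measured in spontaneously beating atria at 37 °C after at least 30 min of equilibration, until rate varied by no more than 5 beats/min. Contractility was measured in left atria driven at 2.5 Hz, 30 °C. Maximal driving frequency was found by stepwise pacing. Compound was added cumulatively, concentration doubled every 10 min.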

Data set [3] can be described thus: Dissociation constant (pKa). In kind it is physicochemical.
Data set [4] in a line: Partition coefficient (logD7.4). As to conditions: octanol/water, pH 7.4.
Data set [5] is described as follows: EC30 ratio of contractility to atrial rate in isolated guinea pig atria. In kind it is functional, Cardiac atrium. In short, it runs like this: as §1
For data set [6], the species on record is Cavia porcellus. The experiment in a line: Evaluated for decrease in spontaneous frequency of atrial rate in isolated guinea pig atria. The data set is classed as functional. The conditions noted are these: Cardiac atrium. In short, it runs like this: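 Atria dissected from guinea pigs of various breeds (300–500 g, either sex) and suspended in modified Tyrode's solution gassed with 98% O2/2% CO2, resting tension 1 g. Spontaneously beating atria at 37 °C, equilibrated at least 30 min until rate stable within 5 beats/min. Drug added cumulatively, concentration doubled every 10 min. EC30 = concentration reducing predrug rate by 30%, read from curves.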

For data set [7], the species on record is Cavia porcellus. The experiment in a line: Evaluated for decrease in maximal driving frequency in isolated guinea pig atria. In kind it is functional. In short, it runs like this:
(§2)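 Guinea pig left atria in modified Tyrode's gassed 98% O2/2% CO2, 1 g resting tension, driven with 1 ms pulses at 3× threshold. Runs separated by 5 min at 0.5 Hz. Control is the mean of 3 predrug runs; the value is the mean of runs at 5 and 10 min after each cumulative addition, concentration doubled every 10 min. EC30 read from curves.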

The subject of data set [8] is Rattus norvegicus. Description: Dose required to decrease heart rate after iv injection to spinal rats. In kind it is functional. A digest of the protocol: (§3)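 Male Chbb:THOM rats, 200–250 g, under pentobarbital sodium 50 mg/kg ip, atropine sulfate 1 mg/kg sc, trachea cannulated. Medulla cut at C1, brain destroyed, artificially ventilated. Jugular iv injections given cumulatively, dose doubled every 2 min, 3 doses per animal, top cumulative dose 10 mg/kg. ECG-triggered tachograph heart rate. D150 (dose lowering rate 150 beats/min) read graphically from log dose–response curves; n = 6 rats.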

The species entered for data set [9] is Rattus norvegicus. Description: Evaluated for decreased heart rate in spinal rats, relative activity was determined. In kind it is functional. In short, it runs like this: as §3
The species entered for data set [10] is Cavia porcellus. The experiment in a line: Evaluated for increase in maximal driving frequency in isolated guinea pig atria. In kind it is functional. In short, it runs like this: as §2
Data set [11] in a line: Ratio of contractility to atrial rate in isolated guinea pig atria. The data set is classed as functional, Cardiac atrium. A digest of the protocol: as §1

Each structure is given as a SMILES string. Values after ≈ are worked out from the molar mass of the structure shown.

On to `Brc1cccc(Br)c1N(CC1CC1)C1=NCCN1`, for which the 30% effect concentration (EC30) (commonly the point of the concentration-response curve where the effect stands at 30%) in the data set listed under Cavia porcellus [1] was 95 µg/mL (≈ 255 µM); in the data set filed under Cavia porcellus [6], 0.65 µg/mL (≈ 1.74 µM); in the data set listed under Cavia porcellus [7], 12 µg/mL (≈ 32.2 µM). Moreover, the Ratio amounted to 18 in data set [2] and 146 in [5]. Moreover, the pKa – broadly, the negative logarithm of the acid dissociation constant – in [3] is 10.9. In addition, the logD (in general, the decadic logarithm of the distribution of all forms, ionised or not, between an organic phase and buffer at a given pH) in data set [4] is -1.12. This molecule also showed a D150 in the data set with Rattus norvegicus [8] of 0.62 mg/kg. The molecule also gave a Relative activity in the data set filed under Rattus norvegicus [9] of 1.
Regarding `C[N+](C)(C)CCOC(N)=O.[Cl-]` [CARBACHOL], the figures for the EC30 in the data set listed under Cavia porcellus [1], in the data set filed under Cavia porcellus [10] and in the data set listed under Cavia porcellus [6] were 0.0065 µg/mL, 0.09 µg/mL and 0.029 µg/mL, respectively. Further, in [11], the Ratio came out at 0.22.

The values above are taken from ChEMBL document CHEMBL1121557, “Chemistry, pharmacology, and structure-activity relationships with a new type of imidazolines exerting a specific bradycardic action at a cardiac site” (J Med Chem, 1980).
